SR-BI HDL uptake: inhibitors of SR-BI mediated HDL lipid uptake, primary screen, ldlA[mSR-BI] cells, fluorescence, single point; Scavenger receptor class B member 1 (Mus musculus), Q61009; ldlA[mSR-BI] CHO cells, DiI-HDL uptake fluorescence, 3 h; inhibition, % at 12.5 µM; actives 0.96% (n = 320,000); AID 488896, 2010;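 active = mean replicate inhibition of at least 70% and a set share of replicates each scoring 70 or more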;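 also: 0% = median of neutral control wells and 100% = median of positive control wells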
PvdQ acylase: P. aeruginosa PvdQ acylase inhibitors, primary screen, biochemical, fluorescence, plate reader and imaging, single point | PvdQ acylase [Pseudomonas aeruginosa LESB58] | purified PvdQ acylase | inhibition, % at 10 µM | actives 0.063% (n = 340,000) | AID 488965, 2010; in the data active = inhibition above about 30%, passing the limit was not always enough;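 also: 0% = vehicle neutral wells and 100% = reference inhibitor wells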
S100A4 inh HTS: inhibitors of S100A4-myosin IIA peptide binding, primary screen, biochemical, fluorescence polarization, TAMRA-MyoIIA peptide; Protein S100-A4 (Homo sapiens), P26447; inhibition, % at 10.7 µM; actives 0.14% (n = 360,000); AID 652163, 2013;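 active = mean inhibition of at least 70% across replicates, with every replicate also reaching that level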
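Test system: S100A4 monomer protein. Medium: HEPES buffer with Ca2+, pH 7.2. Reagent: fluorescent myosin IIA peptide, 5 nM. Compound dosing: single-point compound testing. Timing: 5 min between mix addition and reading. Benchmarks: DMSO neutral and TFP positive wells.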
dFosB activator: activators of delta FosB homodimer, primary screen, biochemical, fluorescence polarization, TAMRA-CDK5 oligo, single point; activation, % at 25 µM; actives 0.99% (n = 340,000); Protein FosB (Mus musculus), P13346; purified delta FosB; percent of positive-control signal above neutral wells;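 active = mean activation above about 17%, with every replicate also reaching it, limit read from the data, passing the limit was not always enough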
RAD54 inh: inhibitors of human RAD54 branch migration, primary screen, biochemical, fluorescence, single point. AID 602329, 2012. actives 0.14% (n = 360,000). inhibition, % at 10.4 µM. DNA repair and recombination protein RAD54-like (Homo sapiens), Q92698. RAD54 Holliday junction branch migration, FAM/BHQ fluorescence;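 active = mean normalized replicate activity at least 40 and at least half of replicates scoring 40 or more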;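 also: 0% = median of neutral control wells and 100% = median of positive control wells; inhibitors cause a drop in the FAM fluorescence signal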
Target sequence (Q92698 whole entry, looked up): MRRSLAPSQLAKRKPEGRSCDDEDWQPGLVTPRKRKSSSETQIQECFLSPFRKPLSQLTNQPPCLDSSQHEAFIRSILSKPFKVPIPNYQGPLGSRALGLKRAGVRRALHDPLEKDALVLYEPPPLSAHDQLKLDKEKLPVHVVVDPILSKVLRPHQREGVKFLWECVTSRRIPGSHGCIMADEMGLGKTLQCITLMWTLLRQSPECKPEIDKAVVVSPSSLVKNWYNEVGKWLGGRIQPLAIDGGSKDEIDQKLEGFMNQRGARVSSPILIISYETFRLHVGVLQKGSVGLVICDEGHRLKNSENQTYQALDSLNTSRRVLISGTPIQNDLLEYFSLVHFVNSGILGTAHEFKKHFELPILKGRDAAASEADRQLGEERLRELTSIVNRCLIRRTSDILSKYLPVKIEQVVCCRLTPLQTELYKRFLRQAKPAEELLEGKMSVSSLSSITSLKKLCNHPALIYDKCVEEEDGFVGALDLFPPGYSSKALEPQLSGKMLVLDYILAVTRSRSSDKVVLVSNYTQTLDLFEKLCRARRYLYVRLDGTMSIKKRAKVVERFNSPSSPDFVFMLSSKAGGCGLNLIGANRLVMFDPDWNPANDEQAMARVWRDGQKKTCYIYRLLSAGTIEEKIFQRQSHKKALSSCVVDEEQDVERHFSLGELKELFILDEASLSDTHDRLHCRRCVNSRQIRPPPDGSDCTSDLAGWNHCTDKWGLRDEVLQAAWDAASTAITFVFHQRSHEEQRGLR
SR-BI DiI-HDL act: activators of SR-BI mediated DiI-HDL uptake, primary screen, ldlA[mSR-BI] CHO cells, DiI fluorescence. AID 504775, 2011. 3 h; 100 = double the neutral-control signal. actives 0.096% (n = 320,000). activation, % at 12.5 µM;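 active = mean replicate activation of at least 60% and every replicate at or above 60%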;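 also: 0% = median plate neutral-control signal and 100% = twice that signal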
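Test system: SR-BI-overexpressing, LDLR-lacking CHO cells; Medium: Ham's F12 with 0.5% BSA, HEPES 25 mM, pH 7.4; Schedule: 3 h, 37 °C; Technique: bottom-read fluorescence, 550/595 nm.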
An asterisk follows results filed as active; ? = inconclusive; / = no result shown. Most compounds without a hit are left out; they make up all but 1.6% or so of the library.

SMILES | SR-BI HDL uptake | PvdQ acylase | S100A4 inh HTS | dFosB activator | RAD54 inh | SR-BI DiI-HDL act
COc1ccccc1NC(=O)Nc1nc(CC(=O)NCc2c(F)cccc2F)cs1 | 71.8* | -8.8 | -5.4 | 9.7 | -9.0 | -71.8
CC1=NN(c2nc(-c3ccc(C)cc3)cs2)C(=O)C1N=Nc1ccccc1O (centres undefined) | 152.2* | 2.7 | -0.5 | -20.8 | / | -152.2
COC(=O)c1cn(CC(=O)N2CCCCCC2)c2ccccc12 | 8.0 | -3.0 | / | -4.9 | 4.7 | -8.0
Cc1nn(Cc2ccccc2Cl)c(Cl)c1/C=C/C(=O)OCC(=O)NC(N)=O | -14.9 | -8.8 | / | 1.8 | -13.1 | 14.9
C[C@@H]1CN([C@@H](C)CO)C(=O)c2cc(NC(=O)CCC(F)(F)F)ccc2O[C@H]1CN(C)Cc1ccc(-c2ccccc2)cc1 | / | / | -10.5 | / | 3.2 | /
O=C(NCCCn1ccnc1)c1nn2c(C(F)(F)F)cc(-c3ccccc3)nc2c1Cl | 24.0 | 51.1* | -3.0 | -12.1 | 0.6 | -24.0
C[C@@H]1CCCCO[C@H](CN(C)C(=O)Nc2ccc(C(F)(F)F)cc2)[C@@H](C)CN([C@H](C)CO)C(=O)c2cc(NC(=O)Nc3ccc(C(F)(F)F)cc3)ccc2O1 | / | / | -0.3 | / | -1.7 | /
COc1cccc(/C=N/Nc2nc(Nc3ccccc3)nc(-n3nc(C)cc3C)n2)c1O | 64.0 | -8.3 | / | 41.5* | / | -64.0
NS(=O)(=O)c1ccc(N=Nc2c(-c3ccccc3)[nH]n(-c3nc(-c4ccccc4)cs3)c2=O)cc1 | 112.1* | 9.1 | / | -10.0 | -1.0 | -112.1
COc1cc(/C=C2\SC(=S)N(NS(=O)(=O)c3ccccc3)C2=O)ccc1O | -22.8 | 10.6 | -6.5 | 20.9* | -166.6 | 22.8
Cc1cccc(CCNC(=O)CCNC(=O)Cn2ccc3ccccc3c2=O)c1 | -1.2 | 5.9 | / | 4.6 | -1.9 | 1.2
O=C(Nc1ccc2c(c1)[C@@H]1C[C@H](CC(=O)N3CCc4ccccc4C3)O[C@H](CO)[C@@H]1O2)NC1CCCC1 | / | / | -3.1 | / | 0.4 | /
O=[N+]([O-])c1ccc(-c2nc(Nc3cccc(O)c3)c3ccccc3n2)cc1 | 71.9* | -10.7 | 26.8 | -2.1 | 42.1 | -71.9
Cc1c(C)c2ccc(OCC(=O)N3CCN(C(=O)C4COc5ccccc5O4)CC3)cc2oc1=O (centres undefined) | 88.0* | 1.9 | 5.3 | -3.6 | 4.4 | -88.0
COc1ccc(NC(=O)Nc2ccc3c(c2)C(=O)N([C@H](C)CO)C[C@H](C)[C@@H](CN(C)C(=O)Nc2cccc4ccccc24)O3)cc1 | / | / | 11.0 | / | -1.7 | /
CCN(CC)c1ccc2nc3ccccc3[n+](CC)c2c1 | -12.7 | -13.4 | / | -0.5 | 54.0* | 12.7
COc1ccc(-c2cc(C(=O)Nc3ccc4c(c3)OCO4)no2)cc1OC | / | 0.1 | 1.6 | 7.2 | 18.8 | /
CCC(=O)N1C[C@H](O)COC[C@H]2O[C@@H](CC(=O)NC)CC[C@@H]21 | / | / | 8.7 | / | 5.0 | /
COc1ccc(CN(C)C[C@@H]2Oc3ccc(NS(=O)(=O)c4c(C)noc4C)cc3CC(=O)N([C@H](C)CO)C[C@H]2C)cc1 | / | / | 2.8 | / | / | /
CC=Cc1ccc2n(c1=O)C[C@@H]1[C@@H](CO)[C@H](C(=O)Nc3ccc(-c4ccccc4)cc3)N(C)[C@H]21 (mixture of isomers) | / | / | -14.3 | / | -3.2 | /
O=C(CC1SC(=Nc2ccccc2)N(CCO)C1=O)Nc1ccccc1 (centres undefined) | 26.5 | 3.8 | -2.4 | -2.8 | / | -26.5
CNC[C@H]1OCCCC[C@@H](C)Oc2ccc(NS(=O)(=O)c3cn(C)cn3)cc2C(=O)N([C@@H](C)CO)C[C@H]1C | / | / | / | / | -15.6 | /
C[C@H](CO)N1C[C@H](C)[C@H](CN(C)C(=O)c2ccncc2)Oc2ncc(C#C[C@@H](C)O)cc2C1=O | / | / | 0.4 | / | / | /
C[C@@H]1CCCCO[C@@H](CN(C)S(=O)(=O)c2cn(C)cn2)[C@@H](C)CN([C@H](C)CO)C(=O)c2cc(NS(=O)(=O)c3ccc(Cl)cc3)ccc2O1 | / | / | 103.1* | / | 6.7 | /
Cc1ccc(-c2nc(N/N=C/c3cccc([N+](=O)[O-])c3)c3ccccc3n2)cc1 | 74.1* | -14.1 | / | -10.9 | 2.1 | -74.1
SMILES | SR-BI HDL uptake | PvdQ acylase | S100A4 inh HTS | dFosB activator | RAD54 inh | SR-BI DiI-HDL act
C/C=C/c1ccc2c(c1)O[C@H](CN(C)C(=O)c1ccncc1)[C@H](C)CN([C@@H](C)CO)S2(=O)=O | / | / | -8.7 | / | 2.8 | /
N#CC(c1ccc(Cl)cc1)c1ncc(C(F)(F)F)cc1Cl (centres undefined) | 11.8 | 56.9* | / | 6.4 | 5.6 | -11.8
COc1ccc(/C=C/C(=O)Nc2cccc(S(=O)(=O)N3CCOCC3)c2)cc1OC | 67.4 | -2.7 | -1.0 | 9.4 | 3.5 | -67.4
COC(=O)c1cc2ccc(OC)c(OC)c2c(=O)s1 | 19.2 | 14.1 | / | -1.0 | 5.2 | -19.2
CN(C)C(=O)c1cccc(-c2ccc([C@@H]3[C@H](CO)N4C(=O)CN(C(=O)C5CCCC5)C[C@@H]34)cc2)c1 | / | / | -0.4 | / | / | /
CNc1nc(-c2ccc3c(c2)CCN3C(=O)CC(C)(C)C)c(C)s1 | 73.1* | -5.3 | -2.7 | -16.0 | / | -73.1
C[C@H](NC(=O)C[C@@H]1CC[C@@H](NC(=O)Cc2ccccn2)[C@H](CO)O1)c1ccccc1 | / | / | 12.1 | / | -5.0 | /
Nn1c(SCCOc2ccccc2)nnc1-c1cccnc1 | -6.9 | -0.9 | -2.2 | 1.2 | -3.9 | 6.9
C[C@@H](NC(=O)Cn1cnc2c(OCc3ccccc3)ncnc21)c1cccc2ccccc12 | 17.0 | -3.8 | -13.1 | 26.0* | -4.4 | -17.0
CN1CCN(c2ccc(Nc3ccnc4cc(Cl)ccc34)cc2)CC1 | 12.4 | -16.4 | -10.6 | 56.8* | 52.7* | -12.4
Cc1cc(-c2ccccc2)nc(N/N=C/c2ccc(O)cc2O)n1 | ? | -5.8 | -0.2 | 0.8 | 5.5 | -75.2
O=C(C[C@H]1CC[C@H](NS(=O)(=O)c2ccccc2)[C@@H](CO)O1)N1CCc2ccccc2C1 | / | / | 7.1 | / | 6.0 | /
O=C(Nc1ccccc1F)N[C@@H]1CC[C@H](CCNC(=O)C2CCCCC2)O[C@H]1CO | / | / | 90.2* | / | -5.6 | /
COc1cccc(NC(=O)N[C@@H]2C=C[C@@H](CC(=O)NCc3ccncn3)O[C@@H]2CO)c1 | / | / | 90.0* | / | -12.2 | /
C[C@@H]1CN([C@H](C)CO)C(=O)c2cc(-c3cccc(F)c3)cnc2O[C@H]1CN(C)C(=O)C1CCC1 | / | / | 6.7 | / | -1.2 | /
Cc1ccccc1S(=O)(=O)NCC[C@H]1CC[C@@H](NC(=O)Nc2cccc(Cl)c2)[C@@H](CO)O1 | / | / | 2.6 | / | 8.0 | /

Screening data from PubChem BioAssay.
